Experimental data published in ChEMBL document CHEMBL1158533, “Pyrazolylthiazole as DeltaF508-cystic fibrosis transmembrane conductance regulator correctors with improved hydrophilicity compared to bithiazoles” (J Med Chem, 2010).

How the values were obtained:
[1] = Octanol-water partition coefficient, log P by reverse-phase HPLC analysis; format: physicochemical
Summary of the method: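 logP derived from reverse-phase HPLC capacity factor: logk from measured retention time, converted via a calibration curve of standards with known logP versus their logk values.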

[2] = target: Cystic fibrosis transmembrane conductance regulator (Homo sapiens, UniProt P13569); test: Binding affinity to human CFTR F508 deletion mutant expressed in FRT cells assessed as increase in iodine influx after 16 to 20 hrs by fluorescence assay; format: cell-based
Sequence of Cystic fibrosis transmembrane conductance regulator (P13569 whole entry, looked up): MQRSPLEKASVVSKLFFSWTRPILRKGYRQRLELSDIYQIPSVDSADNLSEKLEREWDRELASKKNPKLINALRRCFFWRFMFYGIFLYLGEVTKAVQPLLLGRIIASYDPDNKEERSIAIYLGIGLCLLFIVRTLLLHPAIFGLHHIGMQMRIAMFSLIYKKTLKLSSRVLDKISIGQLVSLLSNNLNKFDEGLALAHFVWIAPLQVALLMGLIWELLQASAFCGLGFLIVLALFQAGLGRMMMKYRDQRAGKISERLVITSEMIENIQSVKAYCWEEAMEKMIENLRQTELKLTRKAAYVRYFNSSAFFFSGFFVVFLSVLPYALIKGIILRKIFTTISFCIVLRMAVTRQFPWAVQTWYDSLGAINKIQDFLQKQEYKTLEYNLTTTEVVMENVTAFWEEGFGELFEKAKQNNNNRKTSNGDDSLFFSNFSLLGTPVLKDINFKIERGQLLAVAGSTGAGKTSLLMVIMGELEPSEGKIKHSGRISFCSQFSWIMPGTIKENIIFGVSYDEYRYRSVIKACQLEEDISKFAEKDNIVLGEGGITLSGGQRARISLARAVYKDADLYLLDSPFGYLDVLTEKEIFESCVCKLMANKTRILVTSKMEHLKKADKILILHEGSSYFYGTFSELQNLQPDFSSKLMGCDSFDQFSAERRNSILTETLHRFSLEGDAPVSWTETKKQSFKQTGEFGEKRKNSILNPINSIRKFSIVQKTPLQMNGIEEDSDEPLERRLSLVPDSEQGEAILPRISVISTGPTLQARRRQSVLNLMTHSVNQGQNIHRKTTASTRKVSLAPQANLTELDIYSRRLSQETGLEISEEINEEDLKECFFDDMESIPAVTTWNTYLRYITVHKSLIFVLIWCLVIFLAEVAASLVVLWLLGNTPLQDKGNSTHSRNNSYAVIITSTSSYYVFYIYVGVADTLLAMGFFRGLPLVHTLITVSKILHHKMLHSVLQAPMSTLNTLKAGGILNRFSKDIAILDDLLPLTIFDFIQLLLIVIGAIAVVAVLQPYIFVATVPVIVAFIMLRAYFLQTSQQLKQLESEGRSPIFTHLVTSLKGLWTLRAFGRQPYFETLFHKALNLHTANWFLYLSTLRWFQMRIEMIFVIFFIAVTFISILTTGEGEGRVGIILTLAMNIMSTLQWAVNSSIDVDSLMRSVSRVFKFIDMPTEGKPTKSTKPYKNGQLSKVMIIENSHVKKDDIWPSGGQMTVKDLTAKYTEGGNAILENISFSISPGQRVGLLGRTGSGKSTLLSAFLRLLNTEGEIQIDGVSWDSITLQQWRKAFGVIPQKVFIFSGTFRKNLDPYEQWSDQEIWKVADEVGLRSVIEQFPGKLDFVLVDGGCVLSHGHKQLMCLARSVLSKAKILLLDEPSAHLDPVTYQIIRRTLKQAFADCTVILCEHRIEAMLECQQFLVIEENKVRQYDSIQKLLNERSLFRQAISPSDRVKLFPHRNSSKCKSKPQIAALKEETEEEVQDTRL
Summary of the method: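 FRT cells stably coexpressing human ΔF508-CFTR and halide sensor YFP-H148Q/I152L, grown 24 h at 37 °C, then incubated 16–20 h with test compound. Washed in PBS, then 20 min in PBS with forskolin (20 μM) and genistein (50 μM). Fluorescence (ex 500, em 535 nm) recorded 2 s baseline, then 12 s after I⁻-substituted PBS addition; initial I⁻ influx rate from exponential regression; EC50 and Vmax from concentration dependence.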

Row | logP [1] | EC50 [2] | Structure (SMILES)
1 | 5.52 | 3400 nM | COc1ccc(NC(=O)c2cc(-c3sc(NC(=O)C(C)(C)C)nc3C)n(-c3ccc(Br)cc3)n2)cc1
2 | – | 8500 nM | CCOC(=O)c1cc(-c2sc(NC(=O)C(C)(C)C)nc2C)nn1Cc1ccccc1
3 | – | 700 nM | COc1ccc(Cl)cc1Nc1nc(-c2sc(NC(=O)C(C)(C)C)nc2C)cs1
4 | – | 300 nM | COc1ccc(Cl)cc1Nc1nc2c(s1)CCCc1nc(NC(=O)C(C)(C)C)sc1-2
